Measurements from ChEMBL document CHEMBL4219039, “Group-Based Optimization of Potent and Cell-Active Inhibitors of the von Hippel-Lindau (VHL) E3 Ubiquitin Ligase: Structure-Activity Relationships Leading to the Chemical Probe …” (J Med Chem, 2018).
pKd: −log10 of the molar value. Active and inactive are the calls of the source. The calls are words filed in the database; no cut-off is given here.

Tests used:
[1] = Half life in plasma (unknown origin) at pH 7.4 at 50 uM up to 180 mins by UPLC-MS/MS analysis; assay type: ADME, cell-free
Procedure, shortened: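 Compound at 50 μM incubated at 37 °C in prewarmed plasma buffered to pH 7.4 (70:30 plasma to buffer). Aliquots were taken at 0, 30, 60, 120 and 180 min and quenched in acetonitrile with donepezil internal standard. Samples were centrifuged and analysed by UPLC-MS/MS. The rate constant was fitted as exponential decay of the compound/internal standard peak-area ratio.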

[2] = Passive permeability of the compound in pH 7.4 PBS at 10 uM after 5 hrs by UPLC-MS/MS method based PAMPA; assay type: ADME; conditions: pH 7.4, 5 h
Procedure, shortened: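 Precoated PAMPA plate with lipid–oil–lipid trilayer filter. Compound at 10 μM in PBS pH 7.4 (≤5% DMSO) in the donor well, PBS in the acceptor well. Held 5 h at room temperature; both compartments quantified by UPLC-MS/MS. Pe calculated from peak areas; data accepted only if recovery exceeded 70%. Propranolol as control.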

[3] = Chromatographic hydrophobicity index, log D of the compound at pH 7.4 by HPLC analysis; assay type: physicochemical; conditions: buffer
Procedure, shortened: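 DMSO stocks (10 mM) diluted to 0.25 mM in 50:50 acetonitrile:water. Run on C18 HPLC at 20 °C, 1 mL/min. Mobile phase 10 mM ammonium acetate pH 7.4 with an acetonitrile gradient. Retention times calibrated against a standard mix of eleven reference compounds, then converted to CHIlogD.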

[4] = Intrinsic clearance in CD1 mouse liver microsomes at 0.5 uM up to 30 mins by UPLC-MS/MS analysis; assay type: ADME, microsome; conditions: 0.5 h
Procedure, shortened: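 Compound at 0.5 μM with female CD1 mouse liver microsomes (0.5 mg/mL) in 50 mM potassium phosphate pH 7.4, started with excess NADPH. Samples quenched in acetonitrile at 0, 3, 6, 9, 15 and 30 min; UPLC-MS/MS against internal standard. Decay rate constant converted to CLi assuming 52.5 mg microsomal protein/g liver. Verapamil as assay control.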

[5] = molecular target: T1, Von Hippel-Lindau disease tumor suppressor/Elongin B/Elongin C (Homo sapiens) (UniProt P40337+Q15370+Q15369); experiment: Inhibition of VBC in human HeLa cells assessed as HIF-1alpha stabilization by measuring HIF-1alpha protein levels at 50 uM after 2 hrs by Western blot analysis; assay type: cell-based; design: scale not given: the % may be the effect or the level left
T1 sequence (P40337 whole entry, looked up): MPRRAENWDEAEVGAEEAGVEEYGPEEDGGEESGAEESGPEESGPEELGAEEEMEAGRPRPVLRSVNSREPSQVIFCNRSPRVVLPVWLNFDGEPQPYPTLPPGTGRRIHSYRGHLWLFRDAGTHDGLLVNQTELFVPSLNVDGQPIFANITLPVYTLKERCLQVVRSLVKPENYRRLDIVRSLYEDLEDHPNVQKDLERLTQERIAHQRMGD
T1 sequence (Q15369 whole entry, looked up): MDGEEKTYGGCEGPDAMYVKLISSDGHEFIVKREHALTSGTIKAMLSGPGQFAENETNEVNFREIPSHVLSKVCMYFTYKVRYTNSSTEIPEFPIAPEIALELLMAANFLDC
T1 sequence (Q15370 whole entry, looked up): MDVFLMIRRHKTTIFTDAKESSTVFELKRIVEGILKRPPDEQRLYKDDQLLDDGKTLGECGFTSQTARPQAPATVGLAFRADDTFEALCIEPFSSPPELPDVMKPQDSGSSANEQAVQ
Procedure, shortened: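 HeLa (ATCC) grown in DMEM with 10% FBS, L-glutamine and penicillin/streptomycin at 37 °C; mycoplasma-tested. Treated 2 h in fresh medium, 1% DMSO as vehicle control. Lysed in RIPA buffer with protease inhibitors, SDS-PAGE, nitrocellulose blot. Anti-HIF-1α probed with β-actin as loading control, IRDye 800CW secondary for detection. Levels normalized to a reference VHL inhibitor.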

HeLa [6] = experiment: Antiproliferative activity against human HeLa cells assessed as reduction in colony formation at 150 uM incubated for 24 hrs by crystal violet staining based assay; assay type: cell-based
Procedure, shortened: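 HeLa cells, 500–2000 per well, seeded one day before exposure to 150 μM compound; 1% DMSO as vehicle control. Medium replaced after 24 h treatment, then grown a further week. Stained with 0.005% crystal violet in 25% methanol for 10 min at room temperature. Colonies counted on scanned plates.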

HeLa [7] = experiment: Antiproliferative activity against human HeLa cells assessed as reduction in cell proliferation at 150 uM incubated for 24 to 72 hrs by haemocytometry; assay type: cell-based
[8] = molecular target: T2, Von Hippel-Lindau disease tumor suppressor/Elongin B/Elongin C (Homo sapiens, UniProt P40337); experiment: Displacement of FAM-labeled HIF-1alpha peptide from VBC (unknown origin) by fluorescence polarization assay
T2 sequence (P40337 whole entry, looked up): as the sequence (P40337 whole entry, looked up) above

[9] = molecular target: T1, Von Hippel-Lindau disease tumor suppressor/Elongin B/Elongin C (Homo sapiens); experiment: Binding affinity to VBC (unknown origin) assessed as dissociation rate constant at 50 uM after 160 secs at 20 degC by surface plasmon resonance assay; assay type: protein-complex assay
Procedure, shortened: (§1)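 SPR on a Biacore T100 at 10 and 20 °C against VBC complex. Ligand stock 50 μM in DMSO, 2-fold serial dilutions in SPR buffer (20 mM HEPES, 150 mM NaCl, 1 mM DTT, 0.005% Tween P20, pH 7.0). Kd taken as koff/kon.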

[10] = molecular target: T1, Von Hippel-Lindau disease tumor suppressor/Elongin B/Elongin C (Homo sapiens); experiment: Binding affinity to VBC (unknown origin) assessed as association rate constant at 50 uM after 60 secs at 10 degC by surface plasmon resonance assay; assay type: protein-complex assay; procedure, shortened: as §1
[11] = molecular target: T1, Von Hippel-Lindau disease tumor suppressor/Elongin B/Elongin C (Homo sapiens); experiment: Inhibition of VBC in human HeLa cells expressing HRE-luciferase reporter gene assessed as reduction in HIF transcriptional activity at 1 to 250 uM after 24 hrs by luciferase reporter gene assay; assay type: cell-based
[12] = molecular target: T1, Von Hippel-Lindau disease tumor suppressor/Elongin B/Elongin C (Homo sapiens)
[13] = molecular target: T1, Von Hippel-Lindau disease tumor suppressor/Elongin B/Elongin C (Homo sapiens); experiment: Binding affinity to VBC (unknown origin) assessed as dissociation rate constant at 50 uM after 160 secs at 10 degC by surface plasmon resonance assay; assay type: protein-complex assay; procedure, shortened: as §1
[14] = molecular target: T1, Von Hippel-Lindau disease tumor suppressor/Elongin B/Elongin C (Homo sapiens); remark: listed apart in the source
[15] = molecular target: T2, Von Hippel-Lindau disease tumor suppressor/Elongin B/Elongin C

SMILES | permeability [2] [×10⁻⁶ cm/s] | chromatographic logD [3] | Activity [5] [%] | Activity (HeLa [6]) | Activity (HeLa [7]) | pKd [8] | further results
CC(=O)N[C@H](C(=O)N1C[C@H](O)C[C@H]1C(=O)NCc1ccc(-c2scnc2C)cc1)C(C)(C)C | 0.12 | 0.9 | 100 | – | – | – | half-life at 50 µM [1]: > 3 h; intrinsic clearance (CLint) [4]: 0.7 mL/min/g
CC(=O)N[C@@H](C)C(=O)N1C[C@H](O)C[C@H]1C(=O)NCc1ccc(-c2scnc2C)cc1 | – | – | 12 | – | – | – | –
Cc1ncsc1-c1ccc(CNC(=O)[C@@H]2C[C@@H](O)CN2C(=O)[C@@H](NC(=O)C2(C#N)CC2)C(C)(C)C)cc1 | 1.94 | 1.4 | 190 | Non-Toxic | Non-Toxic | – | half-life at 50 µM [1]: > 3 h; intrinsic clearance (CLint) [4]: 3.1 mL/min/g
Cc1ncsc1-c1ccc(CNC(=O)[C@@H]2C[C@H](O)CN2C(=O)[C@@H](NC(=O)C2(C#N)CC2)C(C)(C)C)cc1 | – | – | – | Non-Toxic | Non-Toxic | – | –
CCC(=O)N[C@H](C(=O)N1C[C@H](O)C[C@H]1C(=O)NCc1ccc(-c2scnc2C)cc1)C(C)(C)C | – | – | 98 | – | – | – | –
CC(=O)N1CC(C(=O)N[C@H](C(=O)N2C[C@H](O)C[C@H]2C(=O)NCc2ccc(-c3scnc3C)cc2)C(C)(C)C)C1 | – | – | 12 | – | – | 5.31 | –
Cc1ncsc1-c1ccc(CNC(=O)[C@@H]2C[C@H](O)CN2C(=O)[C@@H](NC(=O)C2(F)CC2)C(C)(C)C)cc1 | – | – | – | Toxic | Toxic | – | –
CC(=O)N(C)[C@H](C(=O)N1C[C@H](O)C[C@H]1C(=O)NCc1ccc(-c2scnc2C)cc1)C(C)(C)C | – | – | 26 | – | – | – | –
Cc1ncsc1-c1ccc(CNC(=O)[C@@H]2C[C@@H](O)CN2C(=O)[C@@H](NC(=O)C(C)(C)F)C(C)(C)C)cc1 | – | – | 19 | – | – | 6.11 | –
Cc1ncsc1-c1ccc(CNC(=O)[C@@H]2C[C@@H](O)CN2C(=O)[C@@H](NC(=O)C2(F)CC2)C(C)(C)C)cc1 | 2.71 | 1.63 | 175 | Toxic | Toxic | – | half-life at 50 µM [1]: > 3 h; K [9]: 0.098 s⁻¹; K [10]: 2.4 ×10⁶ /M/s; inhibition [11]: Active; T1/2 [12]: 7.07 s; K [13]: 0.058 s⁻¹; intrinsic clearance (CLint) [4]: 2.9 mL/min/g; T1/2 [14]: 11.9 s
Cc1ncsc1-c1ccc(CNC(=O)[C@@H]2C[C@@H](O)CN2C(=O)[C@@H](NC(=O)C2CC2)C(C)(C)C)cc1 | 0.61 | 1.14 | 105 | – | – | 6.77 | pKd [15]: 6.88
Cc1ncsc1-c1ccc(CNC(=O)[C@@H]2C[C@@H](O)CN2C(=O)[C@@H](NC(=O)C(Cl)(Cl)Cl)C(C)(C)C)cc1 | – | – | 89 | – | – | 6.70 | –
